From ChEMBL document CHEMBL1126734, “Synthesis of phosphocholine and quaternary amine ether lipids and evaluation of in vitro antineoplastic activity” (1993)

Key:
HL-60 [1] = test: Standard thymidine incorporation assay (TdR) was carried out for 48 hr and involved a 24-h pulse of [3H]- thymidine (n=5) and ID50 value was evaluated; type: functional; conditions: Homo sapiens, read-out: ID50 (the source's name)
In short: (§1)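 HL-60 human promyelocytic leukemia cells in RPMI 1640 with 10% heat-inactivated FBS, 37 °C, 5% CO2. Log-phase cells seeded at 5 × 10^4/well with inhibitor dilutions from ethanol stocks (1 or 10 mg/mL). At 24 h, pulsed with 1.0 μCi [methyl-3H]thymidine (6.7 Ci/mmol) for a further 24 h. Harvested onto glass fiber filters and counted by liquid scintillation as % of control. Quadruplicate determinations. Values in μM.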

HL-60 [2] = test: Trypan blue exclusion assay (TB) was carried out for 48 hr and the in vitro ID50 value was evaluated in the HL-60 leukemic cell system (n=4); type: functional; conditions: Homo sapiens, HL-60, 48 h; read-out: ID50 (the source's name)
In short: (§2)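 HL-60 human promyelocytic leukemia cells were grown in suspension in RPMI 1640 with 10% heat-inactivated FBS, penicillin/streptomycin, 2 mM L-glutamine and 0.22% NaHCO3 at 37 °C under 5% CO2. Cells at 5 × 10^5/mL were exposed to various inhibitor concentrations diluted from ethanol stocks into medium for 48 h. Trypan blue in PBS was then added and viable cells were counted by hemocytometer. Triplicate determinations; values in μM.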

HL-60 [3] = test: Standard thymidine incorporation assay (TdR) was carried out for 48 hr and involved a 24-h pulse of [3H]- thymidine (n=1) and ID50 value was evaluated; type: functional; conditions: Homo sapiens, read-out: ID50 (the source's name); in short: as §1
HL-60 [4] = test: Trypan blue exclusion assay (TB) was carried out for 48 hr and the in vitro ID50 value was evaluated in the HL-60 leukemic cell system (n=1); type: functional, Homo sapiens; conditions: read-out: ID50 (the source's name); in short: as §2
HL-60 [5] = test: Standard thymidine incorporation assay (TdR) was carried out for 48 hr and involved a 24-h pulse of [3H]- thymidine (n=2) and ID50 value was evaluated; type: functional; conditions: Homo sapiens, read-out: ID50 (the source's name); in short: as §1
HL-60 [6] = test: Trypan blue exclusion assay (TB) was carried out for 48 h and the in vitro ID50 value was evaluated in the HL-60 leukemic cell system (n=3); type: functional; conditions: Homo sapiens, HL-60, 48 h; read-out: ID50 (the source's name); in short: as §2
HL-60 [7] = test: Standard thymidine incorporation assay (TdR) was carried out for 48 hr with an 8 hr pulse of [3H]- thymidine (TdR8) (n=3) and ID50 value was evaluated; type: functional; conditions: Homo sapiens, read-out: ID50 (the source's name)
In short: (§3)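 HL-60 leukemia suspension cultures grown in RPMI 1640/10% FBS at 37 °C, 5% CO2. Cells seeded at 5 × 10^4/well with inhibitors diluted from ethanol stocks. 48-h exposure, with 1.0 μCi [methyl-3H]thymidine (6.7 Ci/mmol) added for the last 8 h. Filter-harvested cells counted by liquid scintillation, uptake expressed as percent of control. Quadruplicate determinations. Results in μM.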

HL-60 [8] = test: Standard thymidine incorporation assay (TdR) was carried out for 48 hr and involved a 24-h pulse of [3H]- thymidine (n=3) and ID50 value was evaluated; type: functional; conditions: Homo sapiens, read-out: ID50 (the source's name); in short: as §1
HL-60 [9] = test: Standard thymidine incorporation assay (TdR) was carried out for 48 hr with an 8 hr pulse of [3H]- thymidine (TdR8) (n=5) and ID50 value was evaluated; type: functional; conditions: Homo sapiens, read-out: ID50 (the source's name); in short: as §3
HL-60 [10] = test: Standard thymidine incorporation assay (TdR) was carried out for 48 hr with an 8 hr pulse of [3H]- thymidine (TdR8) (n=4) and ID50 value was evaluated; type: functional; conditions: Homo sapiens, read-out: ID50 (the source's name); in short: as §3
HL-60 [11] = test: Standard thymidine incorporation assay (TdR) was carried out for 48 hr with an 8 hr pulse of [3H]- thymidine (TdR8) (n=1) and ID50 value was evaluated; type: functional; conditions: Homo sapiens, read-out: ID50 (the source's name); in short: as §3
HL-60 [12] = test: Trypan blue exclusion assay (TB) was carried out for 48 hr and the in vitro ID50 value was evaluated in the HL-60 leukemic cell system (n=33); type: functional; conditions: Homo sapiens, HL-60, 48 h; read-out: ID50 (the source's name); in short: as §2
HL-60 [13] = test: Standard thymidine incorporation assay (TdR) was carried out for 48 hr and involved a 24-h pulse of [3H]- thymidine (n=21) and ID50 value was evaluated; type: functional; conditions: Homo sapiens, read-out: ID50 (the source's name); in short: as §1
HL-60 [14] = test: Standard thymidine incorporation assay (TdR) was carried out for 48 hr with an 8 hr pulse of [3H]- thymidine (TdR8) (n=16) and ID50 value was evaluated; type: functional; conditions: Homo sapiens, read-out: ID50 (the source's name); in short: as §3

## CCCCCCCCCCCCCCCCCC(=O)NCC(COP(=O)([O-])OCC[N+](C)(C)C)OCC (stereo unspecified)
HL-60 [1]
  IC50: 3.3 µM
HL-60 [2]
  IC50: 1.64 µM

## CCCCCCCCCCCCCCCCSCC(C[N+](C)(C)CCO)OCCCCCC (stereo unspecified)
HL-60 [3]
  IC50: 7.15 µM

## CCCCCCCCCCCCCCCCSCC(COP(=O)(O)OCC[N+](CC)(CC)CC)OCC (stereo unspecified)
HL-60 [4]; Homo sapiens, HL-60, 48 h
  IC50: 3.31 µM

## CCCCCCCCCCCCCCCCSCC(C[n+]1ccsc1)OC (stereo unspecified)
HL-60 [5]
  IC50: 7.17 µM
HL-60 [4]; Homo sapiens, HL-60, 48 h
  IC50: 8.75 µM

## CCCCCCCCCCCCCCCCSCC[n+]1ccccc1
HL-60 [3]
  IC50: 2.28 µM

## CCCCCCCCCCCCCCCCSCC[N+](C)(C)CCO
HL-60 [3]
  IC50: 3.95 µM

## CCCCCCCCCCCCCCCCCCOCC(C[N+]1(C)CCC(O)CC1)OCC (stereo unspecified)
HL-60 [5]
  IC50: 4.3 µM

## CCCCCCCCOCC(C[N+](C)(C)C)OC (stereo unspecified)
HL-60 [6]
  IC50: 21.2 µM
HL-60 [7]
  IC50: 27 µM

## CCCCCCCCCCCCCCCCOCC(C[S+](C)CCO)OC (stereo unspecified)
HL-60 [6]
  IC50: 2.49 µM
HL-60 [8]
  IC50: 2.01 µM
HL-60 [9]
  IC50: 2.03 µM

## CCCCCCCCCCCCCCCCSCCC[N+]1(C)CCC(O)C1 (stereo unspecified)
HL-60 [3]
  IC50: 3.77 µM

## CCCCCCCCCCCCCCCCSCC(COC)C[N+](C)(C)CCCO (stereo unspecified)
HL-60 [3]
  IC50: 3.46 µM

## CCCCCCCCCCCCCCCCOCC(CSCC[N+](C)(C)C)OC (stereo unspecified)
HL-60 [6]
  IC50: 2.23 µM
HL-60 [5]
  IC50: 2.4 µM
HL-60 [10]
  IC50: 1.85 µM

## CCCCCCCCCCCCCCCCCC(=O)NCC(COP(=O)([O-])OCC[N+](C)(C)C)OCCCCCCCCCCCCCC (stereo unspecified)
HL-60 [8]
  IC50: > 100 µM

## CCCCCCCCCCCCCCCCOCC(C[n+]1cccc(CO)c1)OC (stereo unspecified)
HL-60 [5]
  IC50: 1.68 µM
HL-60 [10]
  IC50: 0.85 µM
HL-60 [2]
  IC50: 1.07 µM

## CCCCCCCCCCCCCCCCCCOCC(C[N+]1(C)CCOCC1)OCC (stereo unspecified)
HL-60 [5]
  IC50: 3.92 µM
HL-60 [4]; Homo sapiens, HL-60, 48 h
  IC50: 2.92 µM

## CCCCCCCCCCCCCCCCSCC(COC)C[N+](C)(C)C (stereo unspecified)
HL-60 [3]
  IC50: 3.52 µM

## CCCCCCCCCCCCCCCCSCC(C[N+](C)(C)C)OCCCCC (stereo unspecified)
HL-60 [3]
  IC50: 4.97 µM
HL-60 [11]
  IC50: 5.02 µM
HL-60 [4]; Homo sapiens, HL-60, 48 h
  IC50: 6.14 µM

## CCCCCCCCCCCCCCCCSCC(COP(=O)([O-])OCC[N+](C)(C)C)OCC (stereo in doubt; 2)
HL-60 [7]
  IC50: 3.11 µM
HL-60 [8]
  IC50: 2.19 µM
HL-60 [4]
  IC50: 2.25 µM

## CCCCCCCCCCCCCCCCSCC(COP(=O)([O-])OCC[N+](C)(C)C)OCC (stereo in doubt; 5)
HL-60 [4]
  IC50: 6.75 µM

## CCCCCCCCCCCCCCCCCCOCC(COP(=O)([O-])OCC[N+](C)(C)C)OC (stereo unspecified) [EDELFOSINE]
HL-60 [12]
  IC50: 2.48 µM
HL-60 [13]
  IC50: 2.38 µM
HL-60 [14]
  IC50: 2.41 µM
